# Screens: PubChem BioAssay, Broad Institute
# T cruzi intra = inhibitors of intracellular Trypanosoma cruzi, primary screen, cell-based, plate reader, single point, set 2; intracellular Trypanosoma cruzi in host cells; activity score (inhibition), % at 5.01 µM; 22,000 compounds, 4.9% hits; in the data active = activity score above about 55%; inconclusive = no clear call, values can overlap the other calls;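 note: parasites and compound incubated about four days before reading; 0% = median of neutral control wells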
# YB-1 expression = inhibitors of YB-1 gene expression, primary screen, cell-based, fluorescence; U2OS, qRT-PCR YB-1 vs CDIP delta delta Cp, 16 h; stronger effect = higher value; zero = DMSO, each unit about twofold; delta delta Cp (YB-1 minus CDIP) (no concentration beside the values); 30,000 compounds, 0.37% hits;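 active = delta delta Cp rounded down to an integer at or above 3, about 3 SD of DMSO wells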;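 note: higher means less YB-1 transcript or more CDIP transcript relative to DMSO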
# INS-1E rescue = protection of INS-1E cells from cytokine death, primary screen, ATP luminescence, single point | 20,000 compounds, 0.1% hits | protection from cytokine-induced ATP loss, % at 10 µM | INS-1E cytokine-induced death, 48 h; normalised: neutral wells 0, positive control 100 | AID 488910, 2010;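 active = mean replicate protection from cytokine-induced ATP loss at least 50% and at least 75% of replicates each reaching 50%; inconclusive = meets only one of the two criteria, mean or replicate share; inactive = fails both the mean and replicate share criteria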
#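 Test system: INS-1E rat cells | Quantity: 8000 cells per well | Medium: Phenol-red-free RPMI with 5% fetal bovine serum | Reagent: Cytokine cocktail of IFN-γ, TNF-α and IL-1β | Doses: One compound concentration, pin transfer | Timing: 48 h co-treatment, 10 min post-lysis read | Technique: Luminescent ATP assay (CellTiter-Glo)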
# An asterisk follows results filed as active; ? = inconclusive; · = not tested or not shown. Only a selection was taken, and hits are over-represented in it overall.
SMILES,T cruzi intra,YB-1 expression,INS-1E rescue
N#CC1=C(N)C(C#N)(C#N)C(c2ccccc2)C2=C1CCCC2 (centres undefined),·,0.229,·
CSc1sc(C(=O)Sc2ccccc2)cc1S(=O)(=O)C(C)C,·,0.124,·
C[C@@H]1CCCCO[C@@H](CN(C)C(=O)Nc2ccc(C(F)(F)F)cc2)[C@@H](C)CN([C@H](C)CO)C(=O)c2cc(NC(=O)c3ccncc3)ccc2O1,-24.4,0.323,-2.2
COc1ccc(C2CC(c3ccc(Br)cc3)=NN2C(=O)CCN2CCOCC2)cc1 (centres undefined),·,-0.268,·
COc1ccc(OC)c(NC(=O)c2ccc(CSc3ncnc4nc[nH]c34)cc2)c1,·,0.0823,·
Cc1ccsc1/C=N/NC(=O)CCCCCCC(=O)Nc1ccccc1O,-0.2,-0.538,8.2
COc1ccc(S(=O)(=O)Nc2ccc3c(c2)C(=O)N([C@H](C)CO)C[C@H](C)[C@@H](CN(C)Cc2ccc(Oc4ccccc4)cc2)O3)cc1,42.2,13.5*,-15.6
CN1c2ccsc2-c2nc(SCc3ccc(Cl)cc3)ncc2S1(=O)=O,·,-0.677,·
CN(C)CCNc1cn[nH]c(=O)c1Cl,·,-0.106,·
C[C@@H]1CN([C@H](C)CO)C(=O)c2cccc(NC(=O)CCCCCC(=O)Nc3ccccc3N)c2O[C@@H]1CN(C)S(=O)(=O)c1ccc(Cl)cc1,?,0.243,0.5
COC(=O)c1cc(NC(=O)c2ccco2)cc(C(=O)OC)c1,·,-0.295,·
C[C@H](CO)N1C[C@H](C)[C@H](CN(C)C(=O)Nc2ccc3c(c2)OCO3)Oc2ncc(-c3cccc(C(F)(F)F)c3)cc2C1=O,67.3*,-0.00468,·
O=C1O[C@H](c2ccccc2)[C@H](c2ccccc2)N2[C@H]1[C@@H](C(=O)O)[C@]1(C(=O)Nc3ccc(C#CCCO)cc31)[C@H]2c1ccc(OCCO)cc1,·,-0.0698,·
C=C(C)CC1C(=O)NN=C1C (centres undefined),·,-0.0457,·
CC(C)(C)c1ccc(-c2cc3ccccn3c2)cc1,·,10.2*,·
CN(C)/C=C/C(=O)c1sc(SCc2ccc(Cl)cc2)c2c1CC(C)(C)CC2=O,·,-0.413,·
C[C@@H]1CN([C@@H](C)CO)C(=O)c2cc(NC(=O)Cc3ccccc3)ccc2O[C@@H]1CN(C)Cc1ccc(C(F)(F)F)cc1,-0.5,0.122,·
C[C@@H]1CN([C@H](C)CO)C(=O)Cc2cc(NC(=O)Nc3ccc(C(F)(F)F)cc3)ccc2O[C@H]1CN(C)Cc1ccncc1,-9.9,0.137,15.8
C[C@H]1CN([C@@H](C)CO)C(=O)c2cc(NS(=O)(=O)c3cccs3)ccc2O[C@H]1CN(C)Cc1ccc(C(=O)Nc2ccccc2N)cc1,34.9,-0.311,-7.7
C[C@H](CO)N1C[C@H](C)[C@@H](CN(C)Cc2ccc(C(F)(F)F)cc2)Oc2c(NC(=O)c3ccncc3)cccc2C1=O,83.3*,-0.216,-15.1
COc1ccc(S(=O)(=O)N(C)C[C@@H]2Oc3c(NC(=O)Nc4ccc(C(F)(F)F)cc4)cccc3C(=O)N([C@H](C)CO)C[C@@H]2C)cc1,74.5*,0.0241,-101.1
CSc1nnc(-c2cc(OCC(F)(F)F)nc(OCC(F)(F)F)c2)n1Cc1ccco1,·,-0.386,·
C[C@H]1CN([C@@H](C)CO)C(=O)Cc2cc(NC(=O)Nc3ccc4c(c3)OCO4)ccc2O[C@@H]1CN(C)Cc1ccc(C(=O)Nc2ccccc2N)cc1,55.8*,0.535,-9.7
CN(C)CCCC[C@@H]1NC(=O)[C@@H]2C[C@H](C(=O)O)[C@H](c3cccc(OCCO)c3)N2C1=O,·,0.286,·
CC(=O)N1c2ccccc2C(=O)C1NC(N)=S (centres undefined),·,0.175,·
SMILES,T cruzi intra,YB-1 expression,INS-1E rescue
CC(C)(C)NC(=O)Oc1ccc(Cl)cc1,·,-0.165,·
O=C(O)CCCc1cc2cc(Br)ccc2o1,·,-0.447,·
C[C@@H]1CN([C@H](C)CO)C(=O)Cc2cc(NS(=O)(=O)c3ccc(F)cc3)ccc2O[C@@H]1CN(C)S(=O)(=O)c1ccc(Cl)cc1,57.7*,-0.0065,0.2
CCN(CC)c1ccc(/C=N/NC(=O)CCCCCCC(=O)Nc2ccccc2O)c(O)c1,66.4*,-0.368,-7.7
COc1ccc(NC(=O)Nc2cccc3c2O[C@H](CN(C)C(=O)Nc2ccc(C(F)(F)F)cc2)[C@H](C)CN([C@H](C)CO)C3=O)cc1,1.3,-0.471,2.7
C[C@H](CO)N1C[C@H](C)[C@H](CN(C)S(=O)(=O)c2cccs2)Oc2ncc(C#Cc3cccc(F)c3)cc2C1=O,71.3*,-0.426,·
COC(=O)c1cc(C)nc(Sc2ccccc2NC(=O)Nc2ccc(Cl)cc2)n1,·,0.103,·
C[C@H]1CN([C@@H](C)CO)C(=O)c2cc(NC(=O)Nc3ccc(C(F)(F)F)cc3)ccc2O[C@@H]1CN(C)Cc1ccc(Cl)c(Cl)c1,10.9,0.137,-52.3
C[C@@H]1CN([C@@H](C)CO)C(=O)c2cccc(NC(=O)C3CCCCC3)c2O[C@@H]1CN(C)Cc1ccc(Oc2ccccc2)cc1,16.9,-0.247,-65.3
C[C@H]1CN([C@@H](C)CO)C(=O)Cc2cc(NC(=O)Nc3ccc(C(F)(F)F)cc3)ccc2O[C@@H]1CN(C)Cc1ccc(-c2ccccc2)cc1,70.2*,-0.141,-56.1
C[C@@H]1CN([C@@H](C)CO)C(=O)c2cccc(N(C)C)c2O[C@@H]1CN(C)Cc1ccc2c(c1)OCO2,-15.4,11.6*,-1.9
CC1OC(NC(=O)c2ccccc2F)C(NC(=O)c2ccccc2F)OC1C (centres undefined),·,-0.199,·
C/C(CCc1oc2ccccc2c1-c1ccc(C)o1)=N\O,·,0.232,·
C[C@H](CO)N1C[C@H](C)[C@H](CN(C)Cc2ccc(-c3ccccc3)cc2)Oc2ccc(NS(=O)(=O)c3ccc(Cl)cc3)cc2C1=O,56.3*,-0.181,-3.3
Cc1noc(C)c1S(=O)(=O)Nc1ccc2c(c1)C(=O)N([C@H](C)CO)C[C@H](C)[C@H](CN(C)Cc1ccc(Cl)c(Cl)c1)O2,?,0.0253,-14.6
CC(C)NC(=O)Nc1ccc2c(c1)CC(=O)N([C@@H](C)CO)C[C@H](C)[C@H](CN(C)Cc1ccc(C(F)(F)F)cc1)O2,-2.8,-0.106,8.1
O=C(CCCCC(=O)N/N=C/c1ccc(-c2cccc(Cl)c2)o1)NO,19.1,-0.425,148.7*
C[C@@H]1CN([C@H](C)CO)C(=O)Cc2cc(NC(=O)Nc3ccc(C(F)(F)F)cc3)ccc2O[C@@H]1CN(C)Cc1ccc(C(=O)Nc2ccccc2N)cc1,83.4*,-0.193,-10.8
C[C@H]1CN([C@@H](C)CO)C(=O)Cc2cc(NC(=O)Nc3ccc4c(c3)OCO4)ccc2O[C@@H]1CN(C)Cc1ccccc1,5.3,-0.156,2.6
O=C(CCCCCCC(=O)Nc1ccccc1O)N/N=C/c1ccc([N+](=O)[O-])s1,89.5*,-0.276,-35.7
C[C@H]1CN([C@@H](C)CO)C(=O)Cc2cc(NC(=O)Nc3ccc(C(F)(F)F)cc3)ccc2O[C@H]1CN(C)Cc1ccc(C(=O)Nc2ccccc2N)cc1,86.9*,-0.732,-39.5
C[C@H]1CN([C@@H](C)CO)C(=O)c2cccc(NC(=O)CCCCCC(=O)Nc3ccccc3N)c2O[C@H]1CN(C)Cc1ccc(Cl)c(Cl)c1,70.0*,-0.948,8.9
